How the values were obtained:
[1] = Pharmacokinetics after a single 150 mg oral dose, fasting or postprandial; format: in vivo, healthy Chinese subjects
Outline: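 Healthy volunteers, 50 per fasting or fed trial, in a randomized two-sequence (TRTR/RTRT), four-period, fully replicated crossover with a 7-day washout. Each dose was one 150 mg capsule with 240 mL warm boiled water, given fed after a ~950 kcal high-fat meal. 18 venous samples per period to 48 h in precooled EDTA-K2 tubes, spun 1700g 10 min 4 °C, plasma stored ≤−60 °C. Total-dabigatran range 1.000–300.0 ng/mL; parameters per subject.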

[2] = system: coagulation parameters (PT, PTA, APTT, TT); test: Coagulation parameters; format: in vivo, healthy Chinese subjects; conditions: for PT / TT / APTT / PTA: mean ± SD

Tmax ([1]; after a high-fat meal, median, both formulations)	Tmax ([1]; human, plasma, oral, 150 mg)	Compound	change of TT values after administration ([2]; both fasting and postprandial)	PT ([2]; fasting, fourth periodicity, n = 48, screening 13.01 ± 0.490)	TT ([2]; fasting, fourth periodicity, n = 48, screening 17.71 ± 0.880)	APTT ([2]; fasting, fourth periodicity, n = 48, screening 36.22 ± 3.090)	PTA ([2]; fasting, fourth periodicity, n = 48, screening 101.7 ± 7.960)	PT ([2]; fasting, second periodicity, n = 50, screening 13.01 ± 0.490)	TT ([2]; fasting, second periodicity, n = 50, screening 17.71 ± 0.880)	APTT ([2]; fasting, second periodicity, n = 50, screening 36.22 ± 3.090)	PTA ([2]; fasting, second periodicity, n = 50, screening 101.7 ± 7.960)	PT ([2]; postprandial, fourth periodicity, n = 50, screening 12.62 ± 0.570)	TT ([2]; postprandial, fourth periodicity, n = 50, screening 17.63 ± 0.940)	APTT ([2]; postprandial, fourth periodicity, n = 50, screening 36.25 ± 2.860)	PTA ([2]; postprandial, fourth periodicity, n = 50, screening 108.9 ± 10.58)	PT ([2]; postprandial, second periodicity, n = 50, screening 12.62 ± 0.570)	TT ([2]; postprandial, second periodicity, n = 50, screening 17.63 ± 0.940)	APTT ([2]; postprandial, second periodicity, n = 50, screening 36.25 ± 2.860)	PTA ([2]; postprandial, second periodicity, n = 50, screening 108.9 ± 10.58)
4 h	2.5 h	[H]/N=C(/N)c1ccc(NCc2nc3cc(C(=O)N(CCC(=O)O)c4ccccn4)ccc3n2C)cc1 [dabigatran]																	
		CCCCCCOC(=O)N=C(N)c1ccc(NCc2nc3cc(C(=O)N(CCC(=O)OCC)c4ccccn4)ccc3n2C)cc1 [dabigatran etexilate]	increased more significantly	13.07 ± 0.488 s	20.73 ± 2.099 s	36.61 ± 3.352 s	101.2 ± 8.167%	12.89 ± 0.475 s	19.58 ± 1.976 s	36.71 ± 3.947 s	104.4 ± 8.741%	12.82 ± 0.479 s	21.30 ± 2.537 s	36.22 ± 2.746 s	105.5 ± 8.808%	13.14 ± 0.504 s	20.78 ± 2.490 s	36.06 ± 2.660 s	100.2 ± 8.297%
